Test [1] in a line: OD615 S. cerevisiae growth inhibition, permissive medium, pilot counter-assay, permissive growth control for S. cerevisiae lifespan shortening project (AID 705;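 active = growth inhibition above 25% in both replicates, a cutoff set 3 SD above the mean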). The following applies: OD615, 24 h, at 10 µM, stronger effect = higher value. The method in brief:
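System: Engineered DeaD yeast | Buffer or medium: SC raffinose/galactose permissive medium | Incubation: Cells pre-grown 4 h, then 24 h compound exposure, 30 °C humidified | Measured by: Absorbance (optical density) at 615 nm | Read-out: Reduction in yeast growth (OD615)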

Test [2] can be described thus: Restrictive medium S. cerevisiae growth inhibition, OD615, pilot screen of yeast lifespan reduction project, restrictive growth control (AID 706;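 active = growth inhibition above a set limit, 3 SD over mean compound inhibition, in both replicates, cut at about 43% in these data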;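 also: modified DeaD lifespan yeast strain shifted to restrictive glucose medium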). The following applies: OD615, 48 h, at 10 µM, stronger effect = higher value. The method in brief: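 Material: modified S. cerevisiae; Medium: glucose-based CSMM-D restrictive medium; Compound dosing: one concentration, 10 µM final, 0.25% DMSO; Incubation: 48 h compound exposure at 30 °C; Measured by: OD615.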

A short description of test [3]: viability gain of MRP-1-high H69AR cells under doxorubicin, pilot screen, MRP-1 activator project, CellTiter-Glo, duplicate (AID 807).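 Also: compound pretreatment 18-22 h then 72 h combined with doxorubicin; 0% = doxorubicin alone and 100% = vehicle without doxorubicin.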 The following applies: H69AR viability with doxorubicin, CellTiter-Glo luminescence; at 10 µM; stronger effect = higher value. (In general: ATP-based viability assays read luminescence as a measure of living cells.)
The nature of test [4]: growth suppression of beta-catenin knockout HCT116, pilot screen, human colon tumor cells (AID 823;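 active = cell viability at or below a set limit in both duplicate runs, the limit being the all-compound median minus 4 SD, cut at about 23% in these data, passing the limit was not always enough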;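 also: 0% = wells killed by 20 µM Hyamine and 100% = untreated DMSO cell wells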). The following applies: CellTiter-Glo, 60 h, at 10 µM, stronger effect = lower value.
A short description of test [5]: growth suppression of PTEN-deleted HCT116, pilot screen, cell-based, HCT116 clonal line, CellTiter-Glo (AID 824;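 active = viability at or below 27.92% in each of two runs, the all-compound median minus 4 SD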;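 also: 0% = 20 µM Hyamine control and 100% = vehicle cell control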). The following applies: 60 h, at 10 µM, stronger effect = lower value.
A short description of test [6]: inhibitors of the yeast RAM network, pilot screen, dse1pr::URA3 reporter, 5-FOA selection (AID 869;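 active = inhibition over a set limit, the all-compound mean plus 3 SD, in both replicate runs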;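 also: 0% = DMSO wells with no growth and 100% = 10 µM 1-NA-PP1 with full growth; RAM network block rescues cells from 5-FOA so hits raise OD615 growth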). The following applies: S. cerevisiae dse1pr::URA3 5-FOA growth, OD615, 2 d; at 10 µM; stronger effect = higher value; strain carries analog-sensitive mutant Cbk1 kinase.
The nature of test [7]: RAM signaling pathway blockade in yeast – S. cerevisiae, Pdr1DBD-CYC8 efflux-inhibited sensitized strain, primary screen (AID 1298;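 active = RAM network inhibition above 8.4% in each of two replicates, 3 SD over the compound average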;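 also: 0% = DMSO untreated cells without growth and 100% = 10 µM 1-NA-PP1 full growth; higher means more yeast growth rescued from 5-FOA killing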). The following applies: S. cerevisiae cbk1-as DSE1-URA3 strain, 5-FOA growth OD615, 2 d; at 50 µM; stronger effect = higher value.

The structures appear in SMILES notation. A number with no mark means an inactive call. Results filed as inconclusive are left out. The source made the active and inactive calls.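 The calls were made as follows, unless noted: active = viability increase at or above a cutoff of the median across tested compounds plus 3 SD (cut at about 8.5% in these data, passing the limit was not always enough); inconclusive = some gains above the cutoff, reason not given; inactive = the rest.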

Usually viability stands for a read-out of living cells in per cent, often relative to untreated cells. For orientation: inhibition means the relative decrease from the control value, in per cent. On to `Cc1cccc(C2CC(c3ccc(F)cc3)Nc3nc(N)nn32)c1` (centres undefined), for which the figures for the growth inhibition in test [1] and in test [2] were -1.75% and 18.4%, respectively. Further, the viability increase in test [3] was 0.42%. Also, the viability in test [4] is 92.3%; in test [5] it was 77.1%. Besides, in test [6], the inhibition is 0.09%. Besides, in test [7], the RAM network inhibition is 0.31%.
`COc1ccc(OCC(=O)Nc2cc(-c3nn4c(C)nnc4s3)ccc2C)cc1`: the growth inhibition was 0.16% in test [1] and 0.525% in test [2]. For the same compound, in test [3], the viability increase was -1.72%. For the same compound, the viability in test [4] is 106%; in test [5] it was 94%. Besides, in test [6], the inhibition is 0.755%. The RAM network inhibition in test [7] is 5.36%.
As to `CCSCCOC(=O)C1=C(C)NC(=O)NC1c1cc(OC)ccc1OC` (centres undefined), the figures for the growth inhibition in test [1] and in test [2] were -4.26% and 4.14%, respectively. Besides, the viability increase in test [3] is -1.14%. Further, the values for the viability in test [4] and in test [5] were 86.9% and 90.8%, respectively. In addition, the inhibition in test [6] is 1.79%. The RAM network inhibition in test [7] was 2.39%.
On to `Cc1ccc(CNC(=O)CS(=O)Cc2nc(-c3cccs3)oc2C)cc1` (centres undefined), for which the results for the growth inhibition in test [1] and in test [2] were 13.6% and 57.4% (active), respectively. In addition, in test [3], the viability increase is -2.97%. Besides, the viability in test [4] is 90.5%; in test [5] it was 92.7%. Besides, the inhibition in test [6] was 1.67%. In addition, the RAM network inhibition in test [7] was 2.88%.
As for `CC(=O)NC1(c2ccccc2)CCN(Cc2nnnn2C(C)(C)C)CC1`, the growth inhibition in test [1] is -11.8%; in test [2], -17.9%. Besides, the viability increase in test [3] is -0.8%. Also, the viability in test [4] was 102%; in test [5], 96%. The inhibition in test [6] was 3.53%. Further, the RAM network inhibition in test [7] was 1.62%.
On to `O=C(CCCC(=O)OCC(F)(F)C(F)F)Nc1nccs1`, for which the growth inhibition was -7.96% in test [1] and 8.98% in test [2]. In test [3], the viability increase is -0.61%. Moreover, the viability in test [4] was 101%; in test [5], 102%. In test [6], the inhibition was 1.56%. In addition, in test [7], the RAM network inhibition is -0.01%.
In the case of `O=C(NCc1ccc2c(c1)OCO2)c1cc2c(s1)CSC2`, the growth inhibition in test [1] is -4.81%; in test [2], 3.8%. For the same compound, the viability increase in test [3] is -1.75%. For the same compound, the viability was 99.2% in test [4] and 95.5% in test [5]. In test [6], the inhibition was 1.75%. In addition, the RAM network inhibition in test [7] is 0.94%.
Turning to `Cn1c(=O)c2c(SC3CCCC3)nc(C3CC3)nc2n(C)c1=O`, the growth inhibition in test [1] was 3.3%; in test [2] it was -9.07%. In addition, in test [3], the viability increase is 1.43%. The figures for the viability in test [4] and in test [5] were 91% and 86.3%, respectively. In test [6], the inhibition was 2.54%. Moreover, in test [7], the RAM network inhibition was 2.78%.
As for `CC(C)NC(=O)NC(=O)COc1ncnc2sccc12`, the growth inhibition in test [1] is -4.68%; in test [2], -7.55%. For the same compound, the viability increase in test [3] is -1.28%. The values for the viability in test [4] and in test [5] were 97.6% and 105%, respectively. Besides, the inhibition in test [6] is 1.22%. Moreover, the RAM network inhibition in test [7] was 2.67%.
With `COc1cccc(NC(=O)CSc2nnc(-c3ccc(C)cc3)o2)c1`, the growth inhibition in test [1] was -10.3%; in test [2], -11.9%. In addition, in test [3], the viability increase is -0.97%. Besides, the viability was 93.9% in test [4] and 93.8% in test [5]. The inhibition in test [6] is 2.13%. In test [7], the RAM network inhibition is 4%.
As for `COc1cc(OC)cc(-c2cc(NC(C)=O)n[nH]2)c1`, the growth inhibition is -4.33% in test [1] and 6.38% in test [2]. For the same compound, the viability increase in test [3] is -3.17%. Also, the viability in test [4] was 90.8%; in test [5], 91.3%. Further, the inhibition in test [6] was 0.965%. Also, the RAM network inhibition in test [7] was 4.1%.
Turning to `Cn1c(=O)[nH]c(=O)c2c1nc(SCCN1CCOCC1)n2CCCc1ccccc1`, the growth inhibition in test [1] is -6.32%; in test [2], -14.4%. For the same compound, the viability increase in test [3] was -3.69%. For the same compound, the figures for the viability in test [4] and in test [5] were 96.8% and 85.5%, respectively. Besides, in test [6], the inhibition is 0.63%. The RAM network inhibition in test [7] is 4.46%.
With `Cc1ccc(NC(=O)CSc2nnc(-c3ccncc3)n2N)cc1C`, the values for the growth inhibition in test [1] and in test [2] were -4.62% and -3.02%, respectively. Further, in test [3], the viability increase is -2.83%. For the same compound, the viability is 97.8% in test [4] and 98.3% in test [5]. Further, in test [6], the inhibition was 1.71%. Also, in test [7], the RAM network inhibition is 2.23%.
Consider `O=c1c2ccccc2nnn1CSc1nnc(-c2ccco2)o1`, for which the results for the growth inhibition in test [1] and in test [2] were -8.6% and 2.08%, respectively. Also, the viability increase in test [3] was -4.5%. Besides, the viability was 83.3% in test [4] and 86.5% in test [5]. Also, in test [6], the inhibition was 0.57%. In addition, in test [7], the RAM network inhibition was 0.46%.
`O=C1CC(c2ccccc2)CN1S(=O)(=O)c1ccccc1` (centres undefined): the values for the growth inhibition in test [1] and in test [2] were -1.7% and 3.08%, respectively. Moreover, the viability increase in test [3] was 0%. Also, the viability was 108% in test [4] and 97.8% in test [5]. Besides, the inhibition in test [6] is 0.085%. The RAM network inhibition in test [7] is 1.71%.
With `CCn1cc(C(=O)NCC(=O)OC)c2cc(OC)c(OC)cc2c1=O`, the growth inhibition in test [1] was -6.43%; in test [2], -18.9%. In test [3], the viability increase is 0.9%. Moreover, the viability in test [4] is 105%; in test [5], 104%. In test [6], the inhibition is 0.59%. Besides, in test [7], the RAM network inhibition is 2.3%.
In the case of `Cc1cc(C)n(-c2nncc(-c3ccccc3)n2)n1`, the figures for the growth inhibition in test [1] and in test [2] were 14% and 34.6%, respectively. In addition, the viability increase in test [3] was -2.22%. The viability was 98.9% in test [4] and 95.6% in test [5]. The inhibition in test [6] is 1.86%. For the same compound, the RAM network inhibition in test [7] is 0.92%.

Source of the values: PubChem BioAssay.
